According to ChEMBL document CHEMBL4732268, “Discovery of a Potent and Selective Covalent p300/CBP Inhibitor” (ACS Med Chem Lett, 2021):
Each block holds one compound with its values, some of them ahead of it.

How the values were obtained:
[1] = Inhibition of human p300/CBP in human PC-3 cells assessed as decrease in H3K27 acetylation measured after 3 hrs by Fluorescence based plate reader assay; type: cell-based; settings: PC-3, 3 h
How it was run: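 PC-3 cells were treated with compound for 3 h, and the reduction in H3K27 acetylation was measured.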

[2] = test system: LNCaP-Clone-FGC; assay: Antiproliferative activity against AR-positive human LNCaP-Clone-FGC cells assessed as inhibition of cell proliferation measured after 5 days by luminiscent plate reader method; type: functional, cell-based; settings: 120 h
How it was run: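 LNCaP-FGC cells (androgen receptor-positive) were treated with compound for 5 days, then proliferation was read in a cell-growth assay. EC50 was derived from N = 2.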

[3] = Inhibition of human p300/CBP in human PC-3 cells assessed as decrease in H3K27 acetylation measured after 24 hrs by Fluorescence based plate reader assay; type: cell-based; settings: PC-3, 24 h
[4] = Inhibition of human p300/CBP in human PC-3 cells assessed as decrease in H3K27 acetylation incubated for 24 hrs followed by compound washout and measured after 1 hr by Fluorescence based plate reader assay; type: cell-based
How it was run: (§1)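 Washout assay. PC-3 cells were incubated with compound for 24 h, washed, and given fresh compound-free medium. Incubation then continued, and H3K27 acetylation was measured at set times from 1 to 48 h after washout. Inhibition is reported as EC50.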

[5] = Inhibition of human p300/CBP in human PC-3 cells assessed as decrease in H3K27 acetylation incubated for 24 hrs followed by compound washout and measured after 2 hr by Fluorescence based plate reader assay; type: cell-based; how it was run: as §1
[6] = Inhibition of human p300/CBP in human PC-3 cells assessed as decrease in H3K27 acetylation incubated for 24 hrs followed by compound washout and measured after 4 hr by Fluorescence based plate reader assay; type: cell-based; how it was run: as §1
[7] = Inhibition of human p300/CBP in human PC-3 cells assessed as decrease in H3K27 acetylation incubated for 24 hrs followed by compound washout and measured after 8 hr by Fluorescence based plate reader assay; type: cell-based; how it was run: as §1
[8] = Inhibition of human p300/CBP in human PC-3 cells assessed as decrease in H3K27 acetylation incubated for 24 hrs followed by compound washout and measured after 24 hr by Fluorescence based plate reader assay; type: cell-based; settings: PC-3, 24 h; how it was run: as §1
[9] = Inhibition of human p300/CBP in human PC-3 cells assessed as decrease in H3K27 acetylation incubated for 24 hrs followed by compound washout and measured after 48 hr by Fluorescence based plate reader assay; type: cell-based; how it was run: as §1
[10] = Inhibition of human p300/CBP in human PC-3 cells assessed as decrease in H3K27 acetylation measured after 48 hrs by Fluorescence based plate reader assay; type: cell-based; settings: PC-3, 48 h
[11] = Inhibition of human p300-BHC domain (residues 1036-1822)/CBP-BHC domain (residues 1072-1859) expressed in Bac-to-Bac Baculovirus expression system assessed as inhibition of lysine residues acetylation in Histone H4 synthetic substrate preincubated for 30 mins followed by addition of substrate and acetyl coenzyme A and measured after 1 hr by TR-FRET assay
[12] = test system: DU-145; assay: Antiproliferative activity against human DU-145 cells assessed as inhibition of cell proliferation measured after 5 days by luminiscent plate reader method; type: functional, cell-based; settings: DU-145, 120 h
How it was run: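 DU-145 cells (androgen receptor-negative) were treated with compound for 5 days, then proliferation was read in a cell-growth assay. EC50 was derived from the dose response.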

[13] = organism: Homo sapiens; assay: Ratio of EC50 for human p300/CBP in human PC-3 cells incubated for 24 hrs and measured 1 hr post washout to EC50 for human p300/CBP in human PC-3 cells measured after 24 hrs; type: cell-based
[14] = organism: Homo sapiens; assay: Ratio of EC50 for human p300/CBP in human PC-3 cells incubated for 24 hrs and measured 2 hr post washout to EC50 for human p300/CBP in human PC-3 cells measured after 24 hrs; type: cell-based
[15] = organism: Homo sapiens; assay: Ratio of EC50 for human p300/CBP in human PC-3 cells incubated for 24 hrs and measured 4 hr post washout to EC50 for human p300/CBP in human PC-3 cells measured after 24 hrs; type: cell-based
[16] = organism: Homo sapiens; assay: Ratio of EC50 for human p300/CBP in human PC-3 cells incubated for 24 hrs and measured 8 hr post washout to EC50 for human p300/CBP in human PC-3 cells measured after 24 hrs; type: cell-based
[17] = organism: Homo sapiens; assay: Ratio of EC50 for human p300/CBP in human PC-3 cells incubated for 24 hrs and measured 24 hr post washout to EC50 for human p300/CBP in human PC-3 cells measured after 24 hrs; type: cell-based
[18] = organism: Homo sapiens; assay: Ratio of EC50 for human p300/CBP in human PC-3 cells incubated for 24 hrs and measured 48 hr post washout to EC50 for human p300/CBP in human PC-3 cells measured after 24 hrs; type: cell-based
[19] = organism: Homo sapiens; assay: Ratio of EC50 for human p300/CBP in human PC-3 cells measured after 48 hr to EC50 for human p300/CBP in human PC-3 cells measured after 24 hrs; type: cell-based

EC50 [1]: 103 nM
EC50 [2]: 350 nM
EC50 [3]: 227 nM
EC50 [4]: > 10000 nM
EC50 [5]: > 10000 nM
EC50 [6]: > 10000 nM
EC50 [7]: > 10000 nM
EC50 [8]: > 10000 nM
EC50 [9]: > 10000 nM
EC50 [10]: 253 nM
Structure (SMILES): CNC(=O)Nc1ccc2c(c1)CC[C@@]21OC(=O)N(CC(=O)N(Cc2ccc(F)cc2)[C@@H](C)C(F)(F)F)C1=O [A-485]

Structure (SMILES): C=CS(=O)(=O)Nc1cccc(NC(=O)Nc2ccc3c(c2)CC[C@@]32OC(=O)N(CC(=O)N(Cc3ccc(F)cc3)[C@@H](C)C(F)(F)F)C2=O)c1
IC50 [11]: 604 nM
EC50 [1]: 1230 nM

Structure (SMILES): C=CC(=O)NCC(C)(C)CNC(=O)Nc1ccc2c(c1)CC[C@@]21OC(=O)N(CC(=O)N(Cc2ccc(F)cc2)[C@@H](C)C(F)(F)F)C1=O
IC50 [11]: 185 nM
EC50 [1]: 48 nM
EC50 [2]: 177 nM

Structure (SMILES): C=CS(=O)(=O)Nc1ccc(NC(=O)Nc2ccc3c(c2)CC[C@@]32OC(=O)N(CC(=O)N(Cc3ccc(F)cc3)[C@@H](C)C(F)(F)F)C2=O)cc1
IC50 [11]: 3020 nM

Structure (SMILES): C=CC(=O)Nc1ccc(NC(=O)Nc2ccc3c(c2)CC[C@@]32OC(=O)N(CC(=O)N(Cc3ccc(F)cc3)[C@@H](C)C(F)(F)F)C2=O)cc1
IC50 [11]: 22100 nM

Structure (SMILES): C=CC(=O)N1CCCN(C(=O)Nc2ccc3c(c2)CC[C@@]32OC(=O)N(CC(=O)N(Cc3ccc(F)cc3)[C@@H](C)C(F)(F)F)C2=O)C1
IC50 [11]: 2000 nM

Structure (SMILES): C=CS(=O)(=O)c1ccc(NC(=O)Nc2ccc3c(c2)CC[C@@]32OC(=O)N(CC(=O)N(Cc3ccc(F)cc3)[C@@H](C)C(F)(F)F)C2=O)cc1
IC50 [11]: 4270 nM

Structure (SMILES): C=CC(=O)Nc1cccc(NC(=O)Nc2ccc3c(c2)CC[C@@]32OC(=O)N(CC(=O)N(Cc3ccc(F)cc3)[C@@H](C)C(F)(F)F)C2=O)c1
IC50 [11]: 166 nM
EC50 [1]: 37 nM
EC50 [2]: 87 nM
EC50 [12]: 1370 nM
EC50 [3]: 11 nM
EC50 [4]: 15 nM
EC50 [5]: 17 nM
EC50 [6]: 24 nM
EC50 [7]: 129 nM
EC50 [8]: 544 nM
EC50 [9]: 656 nM
EC50 [10]: 21 nM
Ratio [13]: 1.3
Ratio [14]: 1.5
Ratio [15]: 2.1
Ratio [16]: 11.3
Ratio [17]: 47.8
Ratio [18]: 57.7
Ratio [19]: 1.8
